In ChEMBL document CHEMBL1811768, “Synthesis of N-substituted 3,5-bis(arylidene)-4-piperidones with high antitumor and antioxidant activity” (J Med Chem, 2011):

Experiments:
[1] = Cytotoxicity against rat H9c2 cells assessed as cell viability at 10 uM after 24 hrs by MTT assay relative to control; format: cell-based; conditions: read-out: Activity
[2] = system: MCF7; test: Cytotoxicity against human MCF7 cells assessed as cell viability at 10 uM after 24 hrs by MTT assay relative to control; format: functional; conditions: MCF7, 24 h, read-out: Activity
Outline: (§1)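 MTT viability assay in human A2780 and MCF-7 cancer cells. Cells were exposed to compound at 10 μM for 24 h. Results are given as percent cell viability relative to the respective untreated control.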

[3] = system: A2780; test: Cytotoxicity against human A2780 cells assessed as cell viability at 10 uM after 24 hrs by MTT assay relative to control; format: functional; conditions: A2780, 24 h, read-out: Activity; outline: as §1

CC1(C)C=C(CN2C/C(=C\c3ccc(C(F)(F)F)cc3)C(=O)/C(=C/c3ccc(C(F)(F)F)cc3)C2)C(C)(C)N1[O]
viability at 24 h, 10 µM [1]: 17.1%
viability at 10 µM [2]: 14.2%
viability at 10 µM [3]: 5.85%

CC1(C)C=C(NC(=O)N2C/C(=C\c3ccc(F)cc3)C(=O)/C(=C/c3ccc(F)cc3)C2)C(C)(C)N1[O]
viability at 24 h, 10 µM [1]: 36.7%
viability at 10 µM [2]: 12.6%
viability at 10 µM [3]: 5.9%

O=C1/C(=C/c2ccc(C(F)(F)F)cc2)CNC/C1=C\c1ccc(C(F)(F)F)cc1
viability at 24 h, 10 µM [1]: 51.7%
viability at 10 µM [2]: 20.2%
viability at 10 µM [3]: 13.1%

CC1(C)c2ccc(CN3C/C(=C\c4ccc(F)cc4)C(=O)/C(=C/c4ccc(F)cc4)C3)cc2C(C)(C)N1[O]
viability at 24 h, 10 µM [1]: 26.4%
viability at 10 µM [2]: 46.2%
viability at 10 µM [3]: 9.5%

COc1ccc(/C=C2\CN(CC3=CC(C)(C)N([O])C3(C)C)C/C(=C\c3ccc(OC)c(OC)c3OC)C2=O)c(OC)c1OC
viability at 24 h, 10 µM [1]: 53.1%
viability at 10 µM [2]: 28%
viability at 10 µM [3]: 26.1%

CC1(C)CCC(C)(C#CCN2C/C(=C\c3ccc(F)cc3)C(=O)/C(=C/c3ccc(F)cc3)C2)N1[O] (centres undefined)
viability at 24 h, 10 µM [1]: 50.7%
viability at 10 µM [2]: 38.3%
viability at 10 µM [3]: 5.89%

O=C1/C(=C/c2ccccc2F)CNC/C1=C\c1ccccc1F
viability at 24 h, 10 µM [1]: 32.9%
viability at 10 µM [2]: 34.5%
viability at 10 µM [3]: 12.8%

CC1(C)C=C(C(=O)N2C/C(=C\c3ccc(F)cc3)C(=O)/C(=C/c3ccc(F)cc3)C2)C(C)(C)N1[O]
viability at 24 h, 10 µM [1]: 33.3%
viability at 10 µM [2]: 12.4%
viability at 10 µM [3]: 4.54%
